Activity calls are given as the source filed them. The rule behind the calls is not given here. Residues, ends and D or L forms follow the SMILES beside them. *: point of attachment. Adamantane1carbonyl = O=C(C12CC3CC(CC(C3)C1)C2)*; Pyrrolidide = C1CCN(*)C1; Cbz = O=C(OCc1ccccc1)*; OcHex = C1CCC(O*)CC1; OtBu = CC(C)(C)O*; OAll = C=CCO*; OPr = CCCO*
What was measured:
[1] = test system: HEK293; assay: Modulation of recombinant human FGF141b (1 to 252 residues)-recombinant human Nav1.6 C-terminal tail (1763 to 1976 residues) protein-protein interaction expressed in HEK293 cells assessed as relative luminescence value at 50 uM measured at 2 mins interval for 20 mins by split-luciferase complementation assay relative to control; assay type: cell-based; details: filed as modulator, time min 2-20
How it was run: (§1)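 Double-stable HEK293 line expressing CLuc-FGF14 and CD4-Nav1.6-C-tail-NLuc, kept on G418 and puromycin. Cells seeded for 24 h, then given compound for 1 h in serum-free, phenol red-free DMEM/F12 with a final 0.5% DMSO: 50 μM for screening, 0.25–100 μM over eight concentrations for dose-response; n = 4. D-luciferin added and read every 2 min for 20 min at 37 °C. Peak luminescence expressed as percent of per-plate DMSO mean (n = 32). IC50 from four-parameter nonlinear fit. At least 3 experiments.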

[2] = test system: HEK293; assay: Inhibition of full-length Photinus pyralis luciferase transfected in HEK293 cells at 25 uM incubated for 1 hrs by split-luciferase complementation assay; assay type: cell-based
How it was run: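 HEK293 cells transfected with full-length Photinus pyralis luciferase, then treated 1 h with 25 μM compound (n = 4) or 0.5% DMSO (n = 32). Luminescence read after D-luciferin addition, as in the LCA, normalized to per-plate DMSO controls. One-way ANOVA with Dunnett's test.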

[3] = biological target: T1, Sodium channel protein type 8 subunit alpha (Homo sapiens, UniProt Q9UQD0); assay: Binding affinity to human recombinant Nav1.6 C-terminal domain expressed in Escherichia coli BL21 assessed as association rate constant by SPR analysis; details: filed as modulator
How it was run: (§2)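 Biacore T100 runs with FGF14 (17,896 RU) or Nav1.6 C-tail (6,800 RU) amine-coupled on CM5 at pH 5.5. Compounds at 0.195–200 μM in PBS, 0.005% Tween-20, 2% DMSO; 50 μL/min at 25 °C. 120 s association, 150 s dissociation, DMSO calibration, blank subtraction. Rates from a Langmuir 1:1 fit; KD averages the kinetic and steady-state values. At least duplicate experiments.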
Target sequence in this assay (Q9UQD0 whole entry, looked up, the tested form may be a part): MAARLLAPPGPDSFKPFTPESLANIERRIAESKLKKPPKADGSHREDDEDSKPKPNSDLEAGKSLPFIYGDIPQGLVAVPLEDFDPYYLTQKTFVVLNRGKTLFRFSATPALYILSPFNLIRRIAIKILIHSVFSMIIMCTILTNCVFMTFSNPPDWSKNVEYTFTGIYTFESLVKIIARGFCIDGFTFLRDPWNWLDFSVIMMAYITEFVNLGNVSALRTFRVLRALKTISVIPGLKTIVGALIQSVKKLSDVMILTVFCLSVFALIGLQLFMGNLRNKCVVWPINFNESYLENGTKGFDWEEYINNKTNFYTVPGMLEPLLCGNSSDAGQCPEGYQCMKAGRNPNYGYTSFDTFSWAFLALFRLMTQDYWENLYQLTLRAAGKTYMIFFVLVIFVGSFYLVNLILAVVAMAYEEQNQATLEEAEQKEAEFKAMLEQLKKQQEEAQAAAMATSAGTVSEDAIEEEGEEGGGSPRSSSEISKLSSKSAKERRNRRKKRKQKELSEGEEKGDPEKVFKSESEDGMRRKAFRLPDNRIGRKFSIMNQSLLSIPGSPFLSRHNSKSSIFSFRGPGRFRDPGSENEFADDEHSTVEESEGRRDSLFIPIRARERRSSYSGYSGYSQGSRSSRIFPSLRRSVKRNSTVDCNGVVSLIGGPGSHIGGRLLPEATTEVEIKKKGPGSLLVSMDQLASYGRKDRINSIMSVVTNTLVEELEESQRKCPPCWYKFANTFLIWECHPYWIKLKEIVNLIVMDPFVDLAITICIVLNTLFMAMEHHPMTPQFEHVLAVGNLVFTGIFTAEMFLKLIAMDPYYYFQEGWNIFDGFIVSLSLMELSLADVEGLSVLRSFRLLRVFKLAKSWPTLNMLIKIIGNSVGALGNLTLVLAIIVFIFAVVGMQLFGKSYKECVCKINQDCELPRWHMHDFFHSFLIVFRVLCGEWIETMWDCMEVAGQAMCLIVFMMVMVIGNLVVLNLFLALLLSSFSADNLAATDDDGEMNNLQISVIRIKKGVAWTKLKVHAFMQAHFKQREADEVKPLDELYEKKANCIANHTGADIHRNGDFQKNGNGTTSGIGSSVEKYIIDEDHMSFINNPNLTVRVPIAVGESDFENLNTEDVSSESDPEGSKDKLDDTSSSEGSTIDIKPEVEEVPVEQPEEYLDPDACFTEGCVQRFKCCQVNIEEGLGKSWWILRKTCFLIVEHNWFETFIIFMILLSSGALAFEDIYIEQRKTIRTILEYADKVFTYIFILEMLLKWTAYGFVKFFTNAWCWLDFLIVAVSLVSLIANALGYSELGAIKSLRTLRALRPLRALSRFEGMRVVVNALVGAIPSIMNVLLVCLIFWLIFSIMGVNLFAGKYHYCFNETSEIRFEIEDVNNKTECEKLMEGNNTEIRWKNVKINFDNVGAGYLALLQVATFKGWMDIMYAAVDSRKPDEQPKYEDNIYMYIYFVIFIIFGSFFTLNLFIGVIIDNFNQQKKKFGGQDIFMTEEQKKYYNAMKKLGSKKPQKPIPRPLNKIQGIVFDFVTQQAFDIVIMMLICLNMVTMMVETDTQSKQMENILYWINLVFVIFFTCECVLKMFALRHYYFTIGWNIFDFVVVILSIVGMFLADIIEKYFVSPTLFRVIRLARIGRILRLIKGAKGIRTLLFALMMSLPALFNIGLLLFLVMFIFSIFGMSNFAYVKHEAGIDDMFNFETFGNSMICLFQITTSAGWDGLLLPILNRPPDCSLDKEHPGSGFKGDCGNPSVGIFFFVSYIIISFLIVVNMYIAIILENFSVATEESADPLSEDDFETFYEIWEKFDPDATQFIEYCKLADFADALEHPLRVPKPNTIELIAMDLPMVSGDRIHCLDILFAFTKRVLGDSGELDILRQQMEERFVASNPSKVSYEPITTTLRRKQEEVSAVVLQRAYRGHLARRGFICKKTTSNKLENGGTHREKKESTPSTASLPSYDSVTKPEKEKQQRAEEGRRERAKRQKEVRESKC

[4] = biological target: T2, Fibroblast growth factor 14 (Homo sapiens, UniProt Q92915); assay: Binding affinity to human recombinant FGF14 expressed in Escherichia coli BL21 assessed as dissociation constant by SPR analysis; how it was run: as §2
T2 sequence (Q92915 whole entry): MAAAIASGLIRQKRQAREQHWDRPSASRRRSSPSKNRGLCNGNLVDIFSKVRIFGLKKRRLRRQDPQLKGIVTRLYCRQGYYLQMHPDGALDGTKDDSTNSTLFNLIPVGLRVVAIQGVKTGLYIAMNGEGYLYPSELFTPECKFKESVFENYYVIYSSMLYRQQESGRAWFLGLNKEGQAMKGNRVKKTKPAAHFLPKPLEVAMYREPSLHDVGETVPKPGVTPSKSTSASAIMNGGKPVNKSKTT

[5] = biological target: T3, Fibroblast growth factor 14 (Homo sapiens) (UniProt Q92915); assay: Binding affinity to human recombinant FGF14 expressed in Escherichia coli BL21 assessed as assessed as induction of protein denaturation by measuring change in melting temperature at 50 uM by fluorescent dye based thermal shift assay; details: filed as modulator
T3 sequence (whole entry): T2 sequence (Q92915 whole entry)

[6] = biological target: T1, Sodium channel protein type 8 subunit alpha; assay: Binding affinity to human recombinant Nav1.6 C-terminal domain expressed in Escherichia coli BL21 assessed as dissociation constant by SPR analysis; how it was run: as §2
Target sequence in this assay (Q9UQD0 whole entry, the tested form may be a part): as the sequence (Q9UQD0 whole entry, looked up, the tested form may be a part) above

[7] = Modulation of recombinant human FGF141b (1 to 252 residues)-recombinant human Nav1.6 C-terminal tail (1763 to 1976 residues) protein-protein interaction expressed in HEK293 cells measured at 2 mins interval for 20 mins by split-luciferase complementation assay; assay type: cell-based; how it was run: as §1
[8] = test system: HEK293; assay: Cytotoxicity against HEK293 cells assessed as reduction in cell viability measured after 18 hrs by celltiter-blue assay; details: human, hek293, 18 h
[9] = biological target: T3, Fibroblast growth factor 14 (Homo sapiens); assay: Binding affinity to human recombinant FGF14 expressed in Escherichia coli BL21 assessed as dissociation rate constant by SPR analysis; details: filed as modulator; how it was run: as §2
[10] = biological target: T3, Fibroblast growth factor 14 (Homo sapiens); assay: Binding affinity to human recombinant FGF14 expressed in Escherichia coli BL21 assessed as association rate constant by SPR analysis; details: filed as modulator; how it was run: as §2
[11] = biological target: T1, Sodium channel protein type 8 subunit alpha; assay: Binding affinity to human recombinant Nav1.6 C-terminal domain expressed in Escherichia coli BL21 assessed as assessed as induction of protein denaturation by measuring change in melting temperature at 10 uM by fluorescent dye based thermal shift assay; details: filed as modulator, dose 50.0 µM
Target sequence in this assay (Q9UQD0 whole entry, looked up, the tested form may be a part): as the sequence (Q9UQD0 whole entry, looked up, the tested form may be a part) above

[12] = biological target: T1, Sodium channel protein type 8 subunit alpha; assay: Binding affinity to human recombinant Nav1.6 C-terminal domain expressed in Escherichia coli BL21 assessed as dissociation rate constant by SPR analysis; details: filed as modulator; how it was run: as §2
Target sequence in this assay (Q9UQD0 whole entry, looked up, the tested form may be a part): as the sequence (Q9UQD0 whole entry, looked up, the tested form may be a part) above

[13] = test system: HEK293; assay: Modulation of recombinant human FGF141b (1 to 252 residues)-recombinant human Nav1.6 C-terminal tail (1763 to 1976 residues) protein-protein interaction expressed in HEK293 cells measured at 2 mins interval for 20 mins by split-luciferase complementation assay relative to control; assay type: cell-based; details: filed as modulator, time min 2-20; how it was run: as §1

Row | SMILES | Activity [1] | inhibition [2] | K [3] | Kd [4] | ΔTm [5] | Kd [6] | IC50 [7] | Activity [8] | K [9] | K [10] | ΔTm [11] | K [12] | Efficacy [13]
1 | C=CCOC(=O)[C@@H](NC(=O)[C@H](CCC(=O)OC(C)(C)C)NC(=O)[C@H](CC(C)C)NC(=O)[C@@H]1CCCN1C(=O)C12CC3CC(CC(C3)C1)C2)C(C)C (Adamantane1carbonyl-PLE(OtBu)V-OAll) | 5% | inactive | 6.16 10^6/M/s | 1.31 µM | -4.55 °C | > 200 µM | 11.5 µM | Non-Toxic | 9.32 10^-3/s | 1.79 10^4/M/s | 0.04 °C | 2.73 10^-3/s | 95.5%
2 | CCCOC(=O)[C@@H](NC(=O)[C@H](CCC(=O)OC(C)(C)C)NC(=O)[C@H](CC(C)C)NC(=O)[C@@H]1CCCN1C(=O)C12CC3CC(CC(C3)C1)C2)C(C)C (Adamantane1carbonyl-PLE(OtBu)V-OPr) | – | – | 3.4 10^2/M/s | 11.4 µM | – | 90.1 µM | 22.5 µM | – | 2.04 10^-2/s | 2.89 10^2/M/s | – | 4.92 10^-2/s | 83.3%
3 | CC(C)C[C@H](NC(=O)[C@@H]1CCCN1C(=O)C12CC3CC(CC(C3)C1)C2)C(=O)N[C@@H](CCC(=O)OC(C)(C)C)C(=O)N[C@H](C(=O)OC1CCCCC1)C(C)C (Adamantane1carbonyl-PLE(OtBu)V-OcHex) | 43.4% | inactive | 7.16 10^5/M/s | 7.02 µM | -2.21 °C | > 200 µM | 35.3 µM | Non-Toxic | 1.39 10^-2/s | 7.35 10^3/M/s | 0.43 °C | 1.7 10^-4/s | 69.9%
4 | CC(C)C[C@H](NC(=O)[C@@H]1CCCN1C(=O)C12CC3CC(CC(C3)C1)C2)C(=O)N[C@@H](CCC(=O)OC(C)(C)C)C(=O)N[C@H](C(=O)OC(C)(C)C)C(C)C (Adamantane1carbonyl-PLE(OtBu)V-OtBu) | 33.6% | inactive | 8.29 10^5/M/s | 6.94 µM | -0.89 °C | > 200 µM | 33.9 µM | Non-Toxic | 5.8 10^-3/s | 1.62 10^3/M/s | -0.13 °C | 7.94 10^-3/s | 92.1%
5 | CC(C)C[C@H](NC(=O)[C@@H]1CCCN1C(=O)OCc1ccccc1)C(=O)N[C@@H](CCC(=O)OC(C)(C)C)C(=O)N[C@H](C(=O)N1CCCC1)C(C)C (Cbz-PLE(OtBu)V-Pyrrolidide) | 14% | inactive | – | 189 µM | 3.38 °C | – | 33.4 µM | Non-Toxic | 9.91 10^-4/s | 4.61 10^2/M/s | -0.48 °C | – | 96.9%

Reference: ChEMBL document CHEMBL4699573, “Design, Synthesis, and Pharmacological Evaluation of Analogues Derived from the PLEV Tetrapeptide as Protein-Protein Interaction Modulators of Voltage-Gated Sodium Channel 1.6” (J Med Chem, 2020)
